WT yeast gro inh – growth inhibition of WT yeast, mitochondrial fusion screen; inhibition, % at 10 µM; AID 1362; mitochondrial fusion phenotypic screen, WT strain; 2.1% of 190,000 active; in the data active = inhibition above about 58%; tested in S. cerevisiae
14-3-3 Bad PPI – disrupts binding of bovine 14-3-3 zeta to phospho-Bad peptide. inhibition, % at 21.7 µM. P63103. 0.71% of 220,000 active. TR-FRET 14-3-3zeta/Dy647-pBad peptide displacement, 1 h;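 active = inhibition above about 70%, limit read from the data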
Target sequence (P63103 whole entry, looked up): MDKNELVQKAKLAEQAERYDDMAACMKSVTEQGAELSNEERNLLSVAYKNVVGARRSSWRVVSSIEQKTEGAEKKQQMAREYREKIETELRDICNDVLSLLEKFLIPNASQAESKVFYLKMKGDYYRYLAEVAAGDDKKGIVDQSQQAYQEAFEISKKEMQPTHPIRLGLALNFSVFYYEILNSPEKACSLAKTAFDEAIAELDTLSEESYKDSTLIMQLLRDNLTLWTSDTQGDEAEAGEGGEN
EBV gp42 inh – inhibitors of Epstein-Barr virus glycoprotein 42 | Fluorescence polarization binding assay, mP read-out | inhibition, % (tested at 21.74 µM) | 0.42% of 220,000 active | AID 1085; in the data active = inhibition above about 50%
NCF1 inh – blocks human p47phox regulatory protein of NADPH oxidases. P14598. p47phox/p22phox peptide binding, fluorescence polarization, 2 h. inhibition, % at 24.7 µM. 0.53% of 220,000 active
Target sequence (P14598 whole entry, looked up): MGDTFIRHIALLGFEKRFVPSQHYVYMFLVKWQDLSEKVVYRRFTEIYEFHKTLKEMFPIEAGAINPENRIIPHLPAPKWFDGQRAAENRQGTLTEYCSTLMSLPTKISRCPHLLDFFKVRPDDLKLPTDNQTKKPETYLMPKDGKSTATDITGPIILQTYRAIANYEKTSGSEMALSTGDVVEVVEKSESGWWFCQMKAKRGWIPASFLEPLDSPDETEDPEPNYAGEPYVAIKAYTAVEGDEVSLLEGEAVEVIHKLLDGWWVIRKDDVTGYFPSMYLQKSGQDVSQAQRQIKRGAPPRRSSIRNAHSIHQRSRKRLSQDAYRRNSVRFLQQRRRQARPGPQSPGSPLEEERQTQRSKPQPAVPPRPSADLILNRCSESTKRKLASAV
RBBP9 inh – inhibitors of human serine hydrolase RBBP9 | inhibition, % at 7.94 µM | O75884 | AID 1515 | 0.2% of 220,000 active | recombinant RBBP9, FP-Rh probe fluorescence polarization;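 active = inhibition above the campaign mean of all tested compounds plus 3 SD, cut at about 14% in these data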
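Test system: recombinant human RBBP9; Timing: 30 min then 45 min, 25 °C; Detection: fluorescence polarization; Control set: RBBP9 with DMSO as uninhibited control, no-protein wells as full inhibition; Compound dosing: one concentration, 7.94 µM nominal, 0.794% DMSO; Probe or stimulus: FP-Rh activity-based probe, 375 nM before mixing.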
eIF4E 4G PPI – eIF4E/eIF4G interaction inhibition in translation initiation; AID 782; TR-FRET eIF4E-eIF4GI(517-606) binding, 2 h; inhibition, % at 21.7 µM; 0.37% of 220,000 active; P63073+Q04637
Numbers stand for hits; [ ] = another dose, or the depositor's remark. Sampled rows, rich in hits. Any-hit rate of the full collection: about 3.7%.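 The calls were made as follows, unless noted: active = inhibition above about 30% (limit read from the data); inactive = the rest.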

How did CC(=O)Nc1ccccc1OCC(=O)NCCC1=CCCCC1 do in these assays?
WT yeast gro inh: inactive; 14-3-3 Bad PPI: inactive; EBV gp42 inh: inactive; NCF1 inh: inactive; RBBP9 inh: inactive; eIF4E 4G PPI: inactive

What do the screens show for `COc1ccc(/C=N/NC(=O)c2nn(-c3ccc(C)c(C)c3)c(=O)c3ccccc23)cc1`?
WT yeast gro inh: inactive; 14-3-3 Bad PPI: inactive; EBV gp42 inh: inactive; NCF1 inh: active; RBBP9 inh: inactive; eIF4E 4G PPI: inactive

How did Cn1c(=O)c(C(=O)CN2CC(=O)Nc3ccccc32)c(N)n(Cc2ccccc2)c1=O do in these assays?
WT yeast gro inh: inactive; 14-3-3 Bad PPI: inactive; EBV gp42 inh: inactive; NCF1 inh: inactive; RBBP9 inh: inactive; eIF4E 4G PPI: inactive

What do the screens show for `O=C(Nc1ccc2[nH]c(=O)[nH]c2c1)c1c(F)c(F)c(F)c(F)c1F`?
WT yeast gro inh: inactive; 14-3-3 Bad PPI: inactive; EBV gp42 inh: inactive; NCF1 inh: inactive; RBBP9 inh: inactive; eIF4E 4G PPI: inactive

How did Cc1ccc(-c2cn3nc(-c4ccccc4)c(-c4ccccc4)nc3n2)cc1 do in these assays?
14-3-3 Bad PPI: inactive; EBV gp42 inh: 125.6; NCF1 inh: inactive; RBBP9 inh: inactive; eIF4E 4G PPI: inactive

How did CCOc1ccc(NC(=O)CN2C(=O)CSC(C)C2=O)cc1 (stereo not drawn) do in these assays?
WT yeast gro inh: inactive; 14-3-3 Bad PPI: inactive; EBV gp42 inh: inactive; NCF1 inh: inactive; RBBP9 inh: inactive; eIF4E 4G PPI: inactive

How did Cc1ccc(C)c(C(=O)COC(=O)c2cc([N+](=O)[O-])ccc2NCCO)c1 do in these assays?
WT yeast gro inh: 60; 14-3-3 Bad PPI: inactive; EBV gp42 inh: inactive; NCF1 inh: inactive; RBBP9 inh: inactive; eIF4E 4G PPI: inactive

Results for CC(=O)c1c(C)nc(C)nc1NC(=O)Cc1ccccc1 ?
WT yeast gro inh: inactive; 14-3-3 Bad PPI: inactive; EBV gp42 inh: inactive; NCF1 inh: inactive; RBBP9 inh: inactive; eIF4E 4G PPI: inactive

What do the screens show for `O=C(COC(=O)/C=C/c1cccs1)Nc1nc(-c2ccccc2)cs1`?
WT yeast gro inh: inactive; 14-3-3 Bad PPI: inactive; EBV gp42 inh: inactive; NCF1 inh: inactive; RBBP9 inh: inactive; eIF4E 4G PPI: inactive

How did COc1ccc(CSc2nc3ccccc3c(=O)n2CCCN2CCOCC2)cc1F do in these assays?
WT yeast gro inh: inactive; 14-3-3 Bad PPI: inactive; EBV gp42 inh: inactive; NCF1 inh: inactive; RBBP9 inh: inactive; eIF4E 4G PPI: inactive

What do the screens show for `O=C(O)c1ccc(N2C(=O)CC(SC(=NCc3ccc4c(c3)OCO4)Nc3ccc(F)cc3)C2=O)cc1` (stereo not drawn)?
WT yeast gro inh: inactive; 14-3-3 Bad PPI: inactive; EBV gp42 inh: inactive; NCF1 inh: inactive; RBBP9 inh: inactive; eIF4E 4G PPI: inactive

Results for CC1CCc2c(C(=O)Oc3cccc(-n4cnnn4)c3)csc2C1 (stereo not drawn) ?
WT yeast gro inh: 61; 14-3-3 Bad PPI: inactive; EBV gp42 inh: inactive; NCF1 inh: inactive; RBBP9 inh: inactive; eIF4E 4G PPI: inactive

What do the screens show for `O=C(/C=C/c1ccco1)Nc1ccc2nc3n(c(=O)c2c1)CCCC3`?
WT yeast gro inh: inactive; 14-3-3 Bad PPI: inactive; EBV gp42 inh: inactive; NCF1 inh: inactive; RBBP9 inh: inactive; eIF4E 4G PPI: inactive

How did Oc1cccc(Nc2nc(O)c(/C=C3\C=Nc4ccccc43)s2)c1 do in these assays?
14-3-3 Bad PPI: 73; EBV gp42 inh: inactive; NCF1 inh: inactive; RBBP9 inh: 17; eIF4E 4G PPI: inactive

Results for CCOC(=O)c1c(C)oc2c1c(CN1CCN(C(=O)OCC)CC1)c(O)c1ccccc12 ?
WT yeast gro inh: inactive; 14-3-3 Bad PPI: inactive; EBV gp42 inh: inactive; NCF1 inh: inactive; RBBP9 inh: inactive; eIF4E 4G PPI: inactive

How did Cc1nc2ccccc2n(CC(=O)Nc2cc(Cl)cc(Cl)c2)c1=O do in these assays?
WT yeast gro inh: inactive; 14-3-3 Bad PPI: inactive; EBV gp42 inh: inactive; NCF1 inh: inactive; RBBP9 inh: inactive; eIF4E 4G PPI: inactive

How did O=C(/C=C/c1cccs1)Nc1scc(-c2ccccc2)c1C(=O)O do in these assays?
WT yeast gro inh: inactive; 14-3-3 Bad PPI: 92; EBV gp42 inh: inactive; NCF1 inh: inactive; RBBP9 inh: inactive; eIF4E 4G PPI: 92

What do the screens show for `Cc1noc(C)c1COC(=O)[C@H](C)NS(=O)(=O)c1ccc(Cl)c(Cl)c1`?
WT yeast gro inh: inactive; 14-3-3 Bad PPI: inactive; EBV gp42 inh: inactive; NCF1 inh: inactive; RBBP9 inh: inactive; eIF4E 4G PPI: inactive

What do the screens show for `COc1ccc(CCNC(=O)CSc2nc(C)nc3sccc23)cc1OC`?
14-3-3 Bad PPI: inactive; EBV gp42 inh: inactive; NCF1 inh: inactive; RBBP9 inh: inactive; eIF4E 4G PPI: inactive

Results for Cn1nc(-c2ccccc2)c(CSc2ccccc2)c1Cl ?
EBV gp42 inh: inactive; NCF1 inh: 139.0; RBBP9 inh: inactive

How did O=C(CSc1nnc(Cc2ccccc2)n1C1CCCCC1)N1CCOCC1 do in these assays?
WT yeast gro inh: inactive; 14-3-3 Bad PPI: inactive; EBV gp42 inh: inactive; NCF1 inh: 98.2; RBBP9 inh: inactive; eIF4E 4G PPI: inactive

How did Cc1ccc2nc(C3CCCN3Cc3nc(CCC(C)C)no3)[nH]c2c1 (stereo not drawn) do in these assays?
WT yeast gro inh: inactive; 14-3-3 Bad PPI: inactive; EBV gp42 inh: inactive; NCF1 inh: inactive; RBBP9 inh: inactive; eIF4E 4G PPI: inactive

Results for COc1cccc(CN(C(=O)Cn2nnc(-c3ccccc3F)n2)C(C(=O)NC(C)(C)C)c2ccncc2)c1 (stereo not drawn) ?
WT yeast gro inh: inactive; 14-3-3 Bad PPI: inactive; EBV gp42 inh: inactive; NCF1 inh: inactive; RBBP9 inh: inactive; eIF4E 4G PPI: inactive

How did O=C1C2(CCCC13COC(c1ccc(O)cc1)OC3)COC(c1ccc(O)cc1)OC2 (stereo not drawn) do in these assays?
14-3-3 Bad PPI: inactive; EBV gp42 inh: inactive; NCF1 inh: inactive; RBBP9 inh: inactive; eIF4E 4G PPI: inactive

Results for CCC(C)(NC(=O)c1ccccn1)C(=O)NC1CCCC1 (stereo not drawn) ?
WT yeast gro inh: inactive; 14-3-3 Bad PPI: inactive; EBV gp42 inh: inactive; NCF1 inh: inactive; RBBP9 inh: inactive; eIF4E 4G PPI: inactive

What do the screens show for `Cc1cc(C)nc(SCc2ccc(C(=O)NNC(=O)Nc3cccc(Cl)c3)cc2)n1`?
WT yeast gro inh: inactive; 14-3-3 Bad PPI: 94; EBV gp42 inh: inactive; NCF1 inh: 32; RBBP9 inh: inactive; eIF4E 4G PPI: inactive

How did N=C1S/C(=C\c2ccc(-c3cccc(Cl)c3)o2)C(=O)N1c1nccs1 do in these assays?
WT yeast gro inh: inactive; 14-3-3 Bad PPI: 74[fluorescence artefact?]; EBV gp42 inh: 76; NCF1 inh: inactive; RBBP9 inh: inactive; eIF4E 4G PPI: inactive

Results for Cc1cc[n+](-c2[nH]c(=O)sc2/C=N/NC([S-])=Nc2ccccc2)cc1 ?
WT yeast gro inh: inactive; 14-3-3 Bad PPI: inactive; EBV gp42 inh: 58.7; NCF1 inh: inactive; RBBP9 inh: inactive; eIF4E 4G PPI: inactive

How did Cn1c(-c2ccc(F)cc2)cnc1NCc1ccc(F)cc1 do in these assays?
WT yeast gro inh: inactive; 14-3-3 Bad PPI: 80; EBV gp42 inh: inactive; NCF1 inh: inactive; RBBP9 inh: inactive; eIF4E 4G PPI: inactive

Compound activity as filed in PubChem.
